Arbovirus anti – antivirals against arbovirus infection, primary screen, cell-based, full library, 10K replicate subset; arbovirus infection cell-based antiviral screen; inhibition, % at 10 µM; actives 0.37% (n = 200,000); in the data active = inhibition above about 30%
PKD1 inh – inhibitors of human PKD1 kinase, biochemical, fluorescence polarization; Serine/threonine-protein kinase D1 (Homo sapiens), Q15139; PKD1 kinase fluorescence polarization assay; inhibition, % (no concentration beside the values); actives 0.056% (n = 200,000); AID 797, 2007; in the data active = inhibition above about 50%
ROMK primary – ROMK potassium channel modulators, primary screen, cell-based, thallium flux, MLSMR library; Tet-inducible ROMK, thallium flux fluorescence; actives lie on both sides; ATP-sensitive inward rectifier potassium channel 1 (Homo sapiens), P48048; actives 2% (n = 130,000); B-score at 10 µM;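 active = signal ratio slope over the read window, or its plate-corrected B-score, at least 3 SD from the plate mean, either direction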;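 also: B-score of the F/F0 ratio slope over 7 to 12 s after thallium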
Cl transport mod – KCC2 cotransporter modulators, thallium flux, primary screen, cell-based, HEK293 KCC2, FluoZin-2 fluorescence, MLSMR; B-score of Tl+ flux slope (higher = more flux/activation; lower = inhibition) at 10 µM; actives 2.2% (n = 190,000); KCC2 cells, thallium flux FluoZin-2 fluorescence; AID 1456, 2008; Solute carrier family 12 member 5 (Homo sapiens), Q9H2X9;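 active = thallium flux slope and its plate-corrected score both differing from the plate sample mean at a set confidence after two filtering rounds, in either direction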;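 also: slope of fluorescence scaled to starting intensity during 10 to 20 s after thallium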
m-calpain inh – inhibitors of pig calpain II, primary screen, biochemical, fluorogenic peptide substrate, 1536-well. actives 0.37% (n = 220,000). purified calpain II, 30 min. inhibition, % at 16 µM;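 active = inhibition above about 50%, limit read from the data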
MDM2 E3 inh – MDM2-luciferase reporter signal enhancers, primary screen, MDM2 E3 ligase inhibitor project, cell-based, luminescence, 1536-well. cell-based MDM2 ubiquitination luciferase reporter, 2 h; 0 = plate control, 100 = twice control, blank-subtracted. signal enhancement, % at 5 µM. actives 0.11% (n = 210,000). AID 1230, 2008;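 active = signal enhancement of 30% or more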;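 also: luminescence tracks abundance of the self-degrading MDM2-luciferase fusion protein; higher signal means inhibition of MDM2 E3 ligase activity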
Target sequence (Q00987 whole entry, looked up, the tested form may be a part): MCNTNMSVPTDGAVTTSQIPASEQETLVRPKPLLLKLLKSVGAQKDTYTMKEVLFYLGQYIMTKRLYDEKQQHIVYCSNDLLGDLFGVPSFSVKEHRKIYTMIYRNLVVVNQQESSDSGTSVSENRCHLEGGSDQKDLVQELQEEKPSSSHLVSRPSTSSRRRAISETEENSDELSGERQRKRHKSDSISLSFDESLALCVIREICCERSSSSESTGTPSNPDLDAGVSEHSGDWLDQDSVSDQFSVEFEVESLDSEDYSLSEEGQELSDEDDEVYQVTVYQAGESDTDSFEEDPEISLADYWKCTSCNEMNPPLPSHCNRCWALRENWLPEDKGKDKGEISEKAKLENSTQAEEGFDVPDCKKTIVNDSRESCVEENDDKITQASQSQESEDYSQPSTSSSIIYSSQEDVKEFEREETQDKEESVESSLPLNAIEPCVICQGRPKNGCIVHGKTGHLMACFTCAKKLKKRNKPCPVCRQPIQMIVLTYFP
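Test system: stable mammalian line carrying autodegrading MDM2–luciferase fusion reporter; quantity: 2000 cells in each well; times: 4 h cell settling then 2 h compound exposure, 37 °C; detection: luminescence with SteadyLite reagent, 15 min at room temperature; evaluation: percent signal gain over controls, blank-subtracted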
* marks the source's active call; other numbers are inactive results; nt = no result given; ! = not confirmed by another sample. This is a sample that favours compounds with a hit; in the whole collection about 3.7% have one here.

SMILES | Arbovirus anti | PKD1 inh | ROMK primary | Cl transport mod | m-calpain inh | MDM2 E3 inh
CC(=O)Nc1cccc(/C(C)=N/NC(=S)NC(C)C)c1 | -5.4 | 1.6 | 0.191 | -0.0163 | -5.9 | -20.3
COc1cc(NS(=O)(=O)c2ccc(NC(=S)NC(=O)c3sc4ccccc4c3Cl)cc2)nc(OC)n1 | 9.7 | -5.7 | 1.57 | -0.176 | 58.1* | -8.2
CCCn1c(=O)c2ccccc2n2c(SCC(=O)N3CCc4ccccc4C3)nnc12 | 0.8 | 2.9 | nt | -4.13* | 3.4 | -11.4
CC1(C)Oc2ccc(C(=O)N3CCc4ccccc43)cc2N(CC(=O)N2CCCC2)C1=O | 11.4 | -16.5 | 3.76* | nt | -35.6 | -16.1
CCOC(=O)c1c(C)c(C(=O)N2CCc3ccccc3C2)c(C)n1CC | -23.7 | -9.9 | nt | -4.56* | 0.4 | -15.6
CCOC(=O)c1c2ccc(OCC(=O)N/N=C/c3ccc(C)cc3)cc2n2ccccc12 | -1.4 | 6.9 | nt | nt | -260.7 | 1.3
Cc1ccc(-c2cc(=O)c3cc(F)ccc3[nH]2)cc1 | -2.2 | -15.5 | 0.956 | 0.633 | -4.7 | nt
CC(C)=CC1C(C(=O)Nc2ccc(Br)cn2)C1(C)C (stereo unspecified) | -2.8 | -5.2 | 0.0299 | 0.198 | 52.6* | 3.8
CN(c1ccc(F)cc1)S(=O)(=O)c1ccc(Cl)c(C(=O)OCC(=O)NCc2ccco2)c1 | 4.4 | 1.3 | -0.0576 | -3.05 | -46.7 | -2.4
COc1cccc(C(=O)N2CCN=C2SCc2cccnc2)c1OC | 2.5 | 3.8 | nt | -0.0533 | -0.2 | -16.7
CC1(C)CC(=O)C2=C(C1)OC(N)=C(C#N)C2C1C=CCCC1 (stereo unspecified) | -5.2 | -3.3 | 0.149 | -0.256 | 17.8 | -17.7
CCOC(=O)N1CCN(C(=O)NC23CC4CC(CC(C4)C2)C3)CC1 | 8.8 | -15.7 | -0.149 | -3.41* | 12.3 | 6.1
CC(=O)Nc1cccc(NC(=O)CSc2ncc(-c3ccc(Cl)cc3)n2Cc2ccco2)c1 | -32.6 | 7.7 | -4.59* | -0.852 | -18.2 | -21.7
CC12CC3CC(C)(C1)CC(C(=O)NC(=S)N1CCOCC1)(C3)C2 | -0.8 | -2.6 | nt | 4.99* | 5.7 | -35.1
O=c1oc2c(-c3ccc([N+](=O)[O-])cc3)cc(O)cc2s1 | nt | nt | nt | -0.00172 | 0.1 | -5.6
Cc1cc(NC(=O)CSc2nc3cc(C(=O)NCCCOC(C)C)ccc3c(=O)n2Cc2ccco2)no1 | 8.1 | -4.0 | 0.57 | -0.0341 | 60.9* | -9.6
Cc1ccc(S(=O)(=O)CCSc2cccc(C(=O)Nc3ccccc3C(=O)O)c2)cc1 | 43.5* | -5.7 | nt | -3.81 | -15.5 | -4.3
Cc1noc(C)c1C(=O)OCC(=O)Nc1cc(S(=O)(=O)N2CCOCC2)ccc1Cl | 2.1 | -6.1 | -0.196 | 1.37 | 8.0 | -9.0
CN(C)c1ccnc(Oc2ccc(C(C)(C)C)cc2)c1C#N | -1.2 | 17.8 | nt | nt | 59.4* | -0.8
CC(=O)Nc1c(I)c(NC(C)=O)c(I)c(C(=O)O)c1I | 5.2 | -6.2 | nt | 10.3*! | 4.5 | nt
CCCCOc1ccc(C(=O)N/C(=C\c2cccc([N+](=O)[O-])c2)C(=O)OC(C)C)cc1 | 0.7 | -5.8 | nt | 0.978 | 51.5* | 5.6
CCc1ccc(OCC(=O)NNC(=O)c2cc3ccccc3o2)cc1 | -11.0 | 2.0 | -0.0111 | 1.93 | -56.1 | 1.9
Cc1cccc(C(=O)N2CCC(Cc3ccccc3)CC2)c1[N+](=O)[O-] | 10.4 | -4.9 | -1.68 | -4.21* | -0.1 | -12.7
COc1ccc(S(=O)(=O)NN(C)c2ncc(C(F)(F)F)cc2Cl)cc1 | 11.0 | -1.1 | nt | -0.3 | -15.0 | 35.9*
C/C(=N\N1CCN(C2c3ccccc3-c3ccccc32)CC1)c1cccnc1 | -21.1 | 9.1 | nt | -0.0106 | -25.4 | -2.3
SMILES | Arbovirus anti | PKD1 inh | ROMK primary | Cl transport mod | m-calpain inh | MDM2 E3 inh
O=[N+]([O-])c1cccc(-c2ccc(/C=N/NC(=S)Nc3ccccc3)o2)c1 | -2.9 | 0.8 | 1.19 | 0.497 | -0.7 | -15.8
COc1ccc(-c2noc(CCC(=O)NCCCN3CCC(Cc4ccccc4)CC3)n2)cc1 | -24.6 | -3.2 | nt | -0.064 | -3.0 | -30.2
CCCCC(=O)/C=C/n1c(=S)oc2ccccc21 | -42.7 | -4.0 | 1.11 | 0.041 | -10.6 | 68.5*
NC(=S)Nc1cccc(F)c1 | nt | nt | nt | -0.874 | -20.0 | -3.7
Cc1ccc(NC(=O)CSC(N)=O)cc1Cl | 4.0 | -3.6 | nt | -3.54* | 20.8 | -12.1
Oc1ccc(C[C@@H]2CNC(=S)N2CCCCC2CCCCC2)cc1 | -21.5 | 2.7 | nt | -0.296 | 51.0* | nt
CC1CCCC(NC(=O)C2CCC(CNc3c(N4CCCCC4)c(=O)c3=O)CC2)C1C (stereo unspecified) | nt | nt | -0.54 | -0.0986 | 28.8 | -3.3
CCOC(=O)c1cc(C(O)(C(F)(F)F)C(F)(F)F)c(/N=C/N(C)C)o1 | -1.8 | 13.2 | nt | -0.323 | 8.2 | -3.9
O=c1c(Cl)c(Cl)cnn1Cc1nnc(-c2ccccc2Br)o1 | -22.1 | -3.3 | -0.196 | -1.42 | -96.7 | 8.9
CC1(c2ccccc2)CC(C)(C)N2C(=O)/C(=C3\SC(=S)NC3=O)c3cccc1c32 (stereo unspecified) | 11.0 | 5.3 | nt | 20.2* | 32.1 | -10.3
Cc1cc(C(C)(C)C)ccc1OCCCCN1CCCC1 | -1.9 | -5.5 | -1.44 | 0.324 | -1.1 | -4.3
O=C(Oc1ccc2c(-c3ccccc3)cc(=O)oc2c1)C1CCCCC1 | -0.4 | -3.8 | nt | -1.78 | 56.2* | -11.7
COc1ccc(C(=O)Nc2cc(Cl)ccc2C(=O)O)cc1 | 47.4* | -3.7 | 0.043 | -2.09 | -1.1 | -13.5
COc1cc(CNc2nc(C)c([N+](=O)[O-])c(C)c2C#N)cc(OC)c1 | -6.5 | -0.2 | nt | 0.414 | 65.8* | -2.1
CCN1C(=O)/C(=C/N(C(C)=O)c2ccccc2)N(c2ccccc2)C1=S | -44.5 | 3.9 | -3.81* | nt | 2.4 | -22.6
Cc1ccc(-n2nnnc2SCC(=O)NC2CCCc3ccccc32)c(C)c1 (stereo unspecified) | -7.4 | 2.0 | -0.19 | -0.702 | 12.2 | 5.2
O=C(c1ccc(N2CCCC2=O)cc1)N1CCN(c2ccccc2)CC1 | -0.2 | -6.3 | 0.5 | nt | 21.7 | -4.3
O=C/C(=C\Nc1ccc(Cl)cn1)c1nc2cc(Cl)ccc2o1 | 30.3* | 1.9 | 0.8 | -1.07 | -60.7 | -1.8
Cc1cc([N+](=O)[O-])ccc1-c1ccc(C2Nc3ccccc3C(=O)N2O)o1 (stereo unspecified) | -30.9 | 3.8 | nt | 8.36* | -7.9 | 4.1
CCC(=C(c1ccc(OC)cc1)c1ccc(OC)cc1)c1cn(CC(O)CN2CCN(C)CC2)c2ccccc12 (stereo unspecified) | -35.9 | 22.1 | -1.22 | -0.122 | -115.0 | -17.2
Cc1ccc(-c2c[n+](CC(=O)Nc3cc(=O)n(C)c(=O)n3C)c3n2CCC3)cc1 | -6.5 | 1.9 | nt | 0.113 | -7.2 | -0.6
